# Measured values from ChEMBL document CHEMBL3352343, “Structure-activity relationships of oxysterol-derived pharmacological chaperones for Niemann-Pick type C1 protein” (Bioorg Med Chem Lett, 2014).
# Test system: T1, NPC1-like intracellular cholesterol transporter 1 (Homo sapiens), Q9UHC9 [I1061T]
# T1 sequence (whole entry): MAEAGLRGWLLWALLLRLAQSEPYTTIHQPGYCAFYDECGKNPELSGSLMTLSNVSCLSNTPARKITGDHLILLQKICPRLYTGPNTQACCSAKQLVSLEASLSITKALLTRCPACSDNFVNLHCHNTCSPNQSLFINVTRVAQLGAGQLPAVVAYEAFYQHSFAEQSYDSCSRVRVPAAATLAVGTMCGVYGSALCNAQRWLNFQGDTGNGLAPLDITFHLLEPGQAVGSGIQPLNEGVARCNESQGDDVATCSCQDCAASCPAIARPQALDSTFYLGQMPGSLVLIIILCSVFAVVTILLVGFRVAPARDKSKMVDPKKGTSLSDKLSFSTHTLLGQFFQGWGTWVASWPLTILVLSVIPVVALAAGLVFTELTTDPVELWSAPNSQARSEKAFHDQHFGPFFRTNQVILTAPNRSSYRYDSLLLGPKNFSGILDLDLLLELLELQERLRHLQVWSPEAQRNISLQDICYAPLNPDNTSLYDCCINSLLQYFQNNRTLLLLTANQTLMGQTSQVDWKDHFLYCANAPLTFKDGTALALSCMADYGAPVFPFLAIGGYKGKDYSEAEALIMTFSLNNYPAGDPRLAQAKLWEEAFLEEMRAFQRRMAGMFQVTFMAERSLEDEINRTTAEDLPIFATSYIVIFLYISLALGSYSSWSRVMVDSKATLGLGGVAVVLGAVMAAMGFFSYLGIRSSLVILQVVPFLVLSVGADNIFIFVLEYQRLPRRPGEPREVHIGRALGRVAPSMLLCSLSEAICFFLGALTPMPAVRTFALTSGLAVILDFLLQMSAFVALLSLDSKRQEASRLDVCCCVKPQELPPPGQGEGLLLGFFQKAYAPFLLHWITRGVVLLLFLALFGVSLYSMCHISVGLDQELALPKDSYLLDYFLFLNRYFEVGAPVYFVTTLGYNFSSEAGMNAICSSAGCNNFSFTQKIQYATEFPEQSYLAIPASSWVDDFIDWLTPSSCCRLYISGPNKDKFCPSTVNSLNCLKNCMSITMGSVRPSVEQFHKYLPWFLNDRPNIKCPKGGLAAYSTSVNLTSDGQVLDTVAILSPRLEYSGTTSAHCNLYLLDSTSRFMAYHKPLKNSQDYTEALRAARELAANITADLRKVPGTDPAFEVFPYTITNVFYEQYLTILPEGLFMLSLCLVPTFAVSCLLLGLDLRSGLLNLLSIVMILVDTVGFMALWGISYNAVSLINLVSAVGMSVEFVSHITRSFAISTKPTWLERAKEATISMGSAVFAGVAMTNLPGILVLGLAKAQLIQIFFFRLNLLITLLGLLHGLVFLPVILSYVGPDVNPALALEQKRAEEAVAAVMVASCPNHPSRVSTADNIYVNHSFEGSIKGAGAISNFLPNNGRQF
# Test: Binding affinity to FLAG/tGFP-tagged NPC1 I1061T mutant (unknown origin) expressed in HEK293 cells assessed as localization after 24 hrs by fluorescence microscopy
# Assay type: cell-based
# Method in brief: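 HEK293 cells stably expressing NPC1 I1061T-tGFP were exposed to compound for 24 h, fixed, and nuclei stained with Hoechst 33342. In the images, each cell was scored by tGFP pattern: ER 0, mixed ER+vesicle 0.5, vesicular 1. Scores were averaged to give the vesicular-localization percentage, and EC50 was taken from concentration-response. Data are mean ± standard deviation of three independent experiments.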
compound,measurement,value
C[C@H](CCCC(C)(C)O)[C@H]1CC[C@H]2[C@@H]3CC=C4C[C@@H](O)CC[C@]4(C)[C@H]3CC[C@]12C,Activity,Dose-dependent effect
